# Experiments:
# [1] = test system: WI-38 lung fibroblast cells; experiment: MTT assay on WI-38; format: cell-based; conditions: read-out: IC50 WI-38, 24 h treatment
# Method in brief: (§1)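 Cells were grown in RPMI or DMEM with 10% FBS, penicillin and streptomycin at 37 °C under 5% CO2. They were seeded at 1 × 10^4 cells/well and exposed 24 h later for 24 h to the test compound at different concentrations (complexes 0–100 μM). After two PBS washes, 0.5 mg mL–1 MTT was added for 3–4 h at 37 °C. Formazan was dissolved in extraction buffer and OD read at 570 nm. % survival was taken relative to untreated cells (100%) to give IC50. Ratios were BPH1/PC3 and WI-38/A549 IC50.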
# [2] = test system: BPH1 cell line; experiment: MTT assay on BPH1; format: cell-based, human; conditions: read-out: IC50 BPH1, 24 h treatment
# Method in brief: as §1
# [3] = test system: PC3 cell line; experiment: MTT assay on PC3; format: cell-based, human; conditions: 24 h treatment
# Method in brief: as §1
# [4] = test system: A549 cell line; experiment: MTT assay on A549; format: cell-based; conditions: read-out: IC50 A549, 24 h treatment
# Method in brief: as §1
smiles,measurement,setting,value
"N.N.[Cl][Pt][Cl] [cisplatin, reference compound]",IC50,[1],66.5 ± 2.12 µM
same,IC50,[2],8 ± 1.03 µM
same,R1 = IC50 ratio of BPH1 cells to PC3 cells,[3],1.4
same,IC50,"[3]; read-out: IC50 PC3, MTT",5.4 ± 1.93 µM
same,IC50,[4],60.1 ± 2.43 µM

# From paper PMC8015125 (ACS Omega, 2021)
